Experimental data from different studies.
Lines come from different studies, so protocols differ.
Medium: plasma

| SMILES | test system | setting | AUC(0-t) [ng·h/mL] |
| --- | --- | --- | --- |
| CCNCCCNC/C=C\CNCCCNCC | human | intravenous, 200 mg, patients, infusion | 1330 |
| CO[C@@H]1[C@H](OC(=O)N2CC(CCN3CCOCC3)C2)CC[C@]2(CO2)[C@H]1[C@@]1(C)O[C@@H]1CC=C(C)C | human | subcutaneous, 0.2 mg, single dose, healthy volunteers | 0.24 |
| CCCCC1=NC2(CCCC2)C(=O)N1Cc1ccc(-c2ccccc2S(=O)(=O)Nc2noc(C)c2C)c(COCC)c1 | human | oral, 800 mg, single dose, fasted, healthy volunteers | 138000 |
| C[C@@]1(c2cc(NC(=O)c3ccc(C#N)cn3)ccc2F)C=CSC(N)=N1 | human | oral, 3 mg, single dose | 231 |
| COc1cc(N2CCC(N3CCN(C)CC3)CC2)ccc1Nc1ncnc(Nc2ccccc2S(=O)(=O)C(C)C)n1 | human | oral, 125 mg, multiple doses, patients | 8320 |
| CO[C@H]1CC[C@H](N2C(=O)CNc3ncc(-c4ccc(C(C)(C)O)nc4)nc32)CC1 | human | oral, 45 mg, multiple doses, patients | 2080 |
| CC(C)n1cc(C#N)c2cc(-n3cc(C(=O)O)cn3)ccc21 | human | oral, 100 mg, single dose, fasted, healthy volunteers | 19400 |
| FC(F)(F)c1ccc(CNc2ccc(Cc3c[nH]c4ncc(Cl)cc34)cn2)cn1 | human | oral, 600 mg, multiple doses, patients | 13300 |
| C[C@@H](Nc1cc(F)cc(F)c1)c1cc(C(=O)N(C)C)cc2c(=O)cc(N3CCOCC3)oc12 | human | oral, 60 mg, single dose, patients | 1240 |
| COc1ccc([C@@H]2CN(C(=O)[C@@H](O)CO)C[C@@]2(C)[C@@H](C)O)cc1OC1CN(c2ccc(C)cn2)C1 | human | oral, 30 mg, single dose, healthy volunteers | 5620 |
| Cc1nc(NC(=O)N2CCC[C@H]2C(N)=O)sc1-c1ccnc(C(C)(C)C(F)(F)F)c1 | human | oral, 400 mg, patients | 40700 |
| CC(C)(O)c1ccccc1-c1ccc2[nH]c(/C=C/c3ccc(C(F)(F)F)cc3)nc2c1 | male human | oral, 120 mg, single dose, fasted | 2820 |
| COCCOc1cnc2ccn([C@H](C)c3nnc4c(F)cc(-c5cnn(C)c5)cn34)c(=O)c2c1 | human | oral, 50 mg, multiple doses, once daily, patients | 6940 |
